# Test results: ChEMBL document CHEMBL1275479, “Pharmacokinetics of miltefosine in Old World cutaneous leishmaniasis patients” (Antimicrob Agents Chemother, 2008)
# Tests used:
# Homo sapiens [1] = assay: Toxicity in patient with cutaneous leishmaniasis assessed as mild to moderate fatigue at […], po three times a day for 28 days; assay type: organism-based; design: route oral; conditions: in vivo, 672 h
# Homo sapiens [2] = assay: Plasma concentration in patient with cutaneous leishmaniasis at […], po three times a day measured after 22 to 28 days by LC-MS/MS assay; assay type: ADME, organism-based; design: route oral; conditions: in vivo
# Outline: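 31 cutaneous leishmaniasis patients given miltefosine 150 mg/day for 28 days. Venous EDTA blood was spun at about 23,100 × g, 4°C, 15 min, and plasma stored at ≤−20°C. Analysis was solid-phase extraction of 250 μl plasma, then isocratic C18 LC-MS/MS; range 4–2,000 ng/ml, higher samples diluted in blank plasma. Sampling windows: days 178–202, days 22–28.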
# Homo sapiens [3] = assay: Toxicity in patient with cutaneous leishmaniasis assessed as mild to moderate gastrointestinal side-effect at […], po three times a day for 28 days; assay type: organism-based; design: route oral; conditions: in vivo, 672 h
# Homo sapiens [4] = assay: Renal toxicity in patient with cutaneous leishmaniasis assessed as mild elevation of creatinine at […], po three times a day for 28 days; assay type: organism-based; design: route oral; conditions: in vivo, 672 h
# Homo sapiens [5] = organism: Homo sapiens; assay: Plasma concentration in patient with cutaneous leishmaniasis measured after 178 to 202 days by LC-MS/MS assay; conditions: in vivo
# [6] = Cmax in serum of patient with cutaneous leishmaniasis at 2.5 mg/kg, po once a day for 23 days by LC-MS/MS assay; assay type: ADME, organism-based; design: dose 2.5 mg/kg, route oral; conditions: human
# [7] = Terminal half life in patient with cutaneous leishmaniasis at 2.5 mg/kg, po once a day measured after 6 to 8 days by LC-MS/MS assay; assay type: ADME, organism-based; design: dose 2.5 mg/kg, route oral; conditions: human, in vivo
# Homo sapiens [8] = assay: Hepatotoxicity in patient with cutaneous leishmaniasis assessed as mild elevation of aspartate aminotransferase at […], po three times a day for 28 days; assay type: toxicity, organism-based; design: route oral; conditions: in vivo, 672 h
# Homo sapiens [9] = assay: Hepatotoxicity in patient with cutaneous leishmaniasis assessed as mild elevation of alanine aminotransferase at […], po three times a day for 28 days; assay type: toxicity, organism-based; design: route oral; conditions: in vivo, 672 h
# [10] = Terminal half life in patient with leishmaniasis at […], po three times a day for 28 days by LC-MS/MS assay; assay type: ADME, organism-based; design: route oral; conditions: human, in vivo
# Outline: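 Population pharmacokinetic fit in NONMEM of 382 plasma concentrations (LC-MS/MS, LLOQ 4 ng/ml) from 31 patients on 150 mg/day for 28 days, sampled up to day 202. Nested models were compared by objective function with the log likelihood ratio test and checked with observed-versus-predicted and conditional weighted residual plots; a two-compartment model was used for the terminal half-life.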
structure (smiles),measurement,setting,value
CCCCCCCCCCCCCCCCOP(=O)([O-])OCC[N+](C)(C)C [MILTEFOSINE],Activity,Homo sapiens [1],Toxic
same,Activity,Homo sapiens [2],30800 ng/mL
same,Activity,Homo sapiens [3],Toxic
same,Activity,Homo sapiens [4],Toxic
same,Activity,Homo sapiens [5],17.5 ng/mL
same,Cmax,[6],70 µg/mL
same,half-life,[7],6.25 days
same,Activity,Homo sapiens [8],Toxic
same,Activity,Homo sapiens [9],Toxic
same,half-life,[10],30.9 days
